Assay results from ChEMBL document CHEMBL2040734, “Benzothiazoles: search for anticancer agents” (2012).

Key:
Type in all cases: functional
HCC 2998 = test: Cytotoxicity against human HCC2998 cells assessed as cell growth at 1 uM after 48 hrs by sulforhodamine B assay; details: HCC 2998, 48 h, read-out: Activity
How it was run: (§1)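 Five-dose NCI panel run at 0.01, 0.1, 1, 10 and 100 µM. Cells were in RPMI 1640 with 5% FBS and 2 mM L-glutamine, seeded at 5000–40,000 cells/well and pre-incubated 24 h. Drug was diluted from a DMSO stock into medium with 50 µg/ml gentamicin. Exposure was 48 h at 37 °C, 5% CO2. Cells were fixed with cold TCA and stained with 0.4% SRB, read at 515 nm. Percent growth came from time-zero, control and test absorbances.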

CAKI-1 = test: Cytotoxicity against human Caki1 cells assessed as cell growth at 10 '-5 M after 48 hrs by sulforhodamine B assay; details: CAKI-1, 48 h, read-out: Activity
How it was run: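 Primary NCI-60 single-dose screen at 10 µM. Cells were grown in RPMI 1640 with 5% FBS and 2 mM L-glutamine and plated 24 h before drug addition. Compound was solubilized in DMSO, then exposed for 48 h at 37 °C under 5% CO2. Cells were TCA-fixed and stained with SRB, and absorbance was read at 515 nm. Growth was expressed relative to time-zero and untreated controls.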

MCF7 = test: Growth inhibition of human MCF7 cells after 48 hrs by sulforhodamine B assay; details: MCF7, 48 h; for CC50: read-out: LC50 (the source's name)
How it was run: (§2)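 Adherent NCI-60 lines were grown in RPMI 1640 with 5% FBS and 2 mM L-glutamine, plated at 5000–40,000 cells/well and preincubated 24 h. They were then exposed to five concentrations (0.01–100 µM, from a DMSO stock) for 48 h at 37 °C, 5% CO2. Cells were fixed with cold TCA (10% final, 60 min, 4 °C) and stained with 0.4% SRB. Dye was solubilized in 10 mM Tris base and A515 read. GI50 was derived from time-zero, control and treated absorbances.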

A549 [1] = test: Cytotoxicity against human A549 cells assessed as cell growth at 100 uM after 48 hrs by sulforhodamine B assay; details: A549, 48 h, read-out: Activity
How it was run: (§3)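 NCI-60 five-dose screen. Cells were grown in RPMI 1640 with 5% FBS and 2 mM L-glutamine and preincubated 24 h. Compound (DMSO stock) was tested at 0.01, 0.1, 1, 10 and 100 µM for 48 h at 37 °C. Cells were fixed in situ with cold TCA (final 10%) and stained with 0.4% SRB. A515 was read, and percent growth was calculated against time-zero and control plates.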

SNB-19 = test: Cytotoxicity against human SNB19 cells assessed as cell growth at 10 '-5 M after 48 hrs by sulforhodamine B assay; details: SNB-19, 48 h, read-out: Activity
UACC-62 = test: Cytotoxicity against human UACC62 cells assessed as cell growth at 0.1 uM after 48 hrs by sulforhodamine B assay; details: UACC-62, 48 h, read-out: Activity
SN12C [2] = test: Cytotoxicity against human SN12C cells assessed as cell growth at 10 '-5 M after 48 hrs by sulforhodamine B assay; details: read-out: Activity
SF-268 = test: Cytotoxicity against human SF268 cells assessed as cell growth at 10 uM after 48 hrs by sulforhodamine B assay; details: SF-268, 48 h, read-out: Activity
SW-620 = test: Cytotoxicity against human SW620 cells assessed as cell growth at 0.01 uM after 48 hrs by sulforhodamine B assay; details: SW-620, 48 h, read-out: Activity
NCI-H23 = test: Cytotoxicity against human NCI-H23 cells assessed as cell growth at 0.1 uM after 48 hrs by sulforhodamine B assay; details: NCI-H23, 48 h, read-out: Activity
TK-10 = test: Cytotoxicity against human TK10 cells assessed as cell growth at 0.01 uM after 48 hrs by sulforhodamine B assay; details: TK-10, 48 h, read-out: Activity
A549 [3] = test: Growth inhibition of human A549 cells after 48 hrs by sulforhodamine B assay; details: A549, 48 h
How it was run: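 Cells were in RPMI 1640 with 5% FBS and pre-incubated 24 h. Read-out was TCA fixation, SRB staining and absorbance at 515 nm. GI50 was the concentration where [(Ti−Tz)/(C−Tz)]×100 = 50, taken from log concentration vs % growth curves. It is given as ">" the top concentration when not reached.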

NCI-H460 [4] = test: Cytotoxicity against human NCI-H460 cells assessed as cell growth at 10 '-5 M after 48 hrs by sulforhodamine B assay; details: NCI-H460, 48 h, read-out: Activity
NCI/ADR-RES = test: Cytotoxicity against human NCI/ADR-RES cells assessed as cell growth at 10 '-5 M after 48 hrs by sulforhodamine B assay; details: read-out: Activity
SK-MEL-28 [5] = test: Cytotoxicity against human SK-MEL-28 cells assessed as cell growth at 1 uM after 48 hrs by sulforhodamine B assay; details: SK-MEL-28, 48 h, read-out: Activity
HOP-62 = test: Cytotoxicity against human HOP62 cells assessed as cell growth at 1 uM after 48 hrs by sulforhodamine B assay; details: HOP-62, 48 h, read-out: Activity; how it was run: as §1
BT-549 = test: Cytotoxicity against human BT549 cells assessed as cell growth at 0.01 uM after 48 hrs by sulforhodamine B assay; details: BT-549, 48 h, read-out: Activity; how it was run: as §3
MDA-MB-435 = test: Cytotoxicity against human MDA-MB-435 cells assessed as cell growth at 100 uM after 48 hrs by sulforhodamine B assay; details: MDA-MB-435, 48 h, read-out: Activity
SN12C [6] = test: Growth inhibition of human SN12C cells after 48 hrs by sulforhodamine B assay; details: for CC50: read-out: LC50 (the source's name); how it was run: as §2
NCI-H322M = test: Cytotoxicity against human NCI-H322M cells assessed as cell growth at 100 uM after 48 hrs by sulforhodamine B assay; details: read-out: Activity
MOLT-4 = test: Cytotoxicity against human MOLT4 cells assessed as cell growth at 1 uM after 48 hrs by sulforhodamine B assay; details: MOLT-4, 48 h, read-out: Activity
NCI-H460 [7] = test: Cytotoxicity against human NCI-H460 cells assessed as cell growth at 0.01 uM after 48 hrs by sulforhodamine B assay; details: NCI-H460, 48 h, read-out: Activity
SF-295 = test: Cytotoxicity against human SF295 cells assessed as cell growth at 0.01 uM after 48 hrs by sulforhodamine B assay; details: SF-295, 48 h, read-out: Activity
SK-MEL-5 = test: Cytotoxicity against human SK-MEL-5 cells assessed as cell growth at 10 '-5 M after 48 hrs by sulforhodamine B assay; details: SK-MEL-5, 48 h, read-out: Activity
MDA-MB-231 = test: Cytotoxicity against human MDA-MB-231 cells assessed as cell growth at 100 uM after 48 hrs by sulforhodamine B assay; details: MDA-MB-231, 48 h, read-out: Activity
SK-MEL-28 [8] = test: Cytotoxicity against human SK-MEL-28 cells assessed as cell growth at 10 uM after 48 hrs by sulforhodamine B assay; details: SK-MEL-28, 48 h, read-out: Activity

SMILES	growth at 1 µM (HCC 2998) [%]	growth at 10 µM (CAKI-1) [%]	GI50 (MCF7) [nM]	TGI (MCF7) [nM]	CC50 (MCF7) [nM]	growth at 100 µM (A549 [1]) [%]	growth at 10 µM (SNB-19) [%]	growth at 0.1 µM (UACC-62) [%]	growth at 10 µM (SN12C [2]) [%]	growth at 10 µM (SF-268) [%]	growth at 0.01 µM (SW-620) [%]	growth at 0.1 µM (NCI-H23) [%]	growth at 0.01 µM (TK-10) [%]	LC50 (concentration killing 50% of cells) (A549 [3]) [nM]	TGI (A549 [3]) [nM]	growth at 10 µM (NCI-H460 [4]) [%]	growth at 10 µM (NCI/ADR-RES) [%]	growth at 1 µM (SK-MEL-28 [5]) [%]	growth at 1 µM (HOP-62) [%]	growth at 0.01 µM (BT-549) [%]	further results
Cc1ccc2nc(Nc3c(C)cccc3C)sc2c1	70	22.1	1200	> 100000	> 100000	69	59.5	85	50	64	97	92	104	> 100000	> 100000	22.7	4.04	66	66	98	growth at 100 µM (MDA-MB-435): -10%; TGI (SN12C [6]): > 100000 nM; CC50 (SN12C [6]): > 100000 nM; growth at 100 µM (NCI-H322M): 69%; growth at 1 µM (MOLT-4): 76%; growth at 0.01 µM (NCI-H460 [7]): 102%; growth at 0.01 µM (SF-295): 91%; growth at 10 µM (SK-MEL-5): 26.8%; growth at 100 µM (MDA-MB-231): -6%; growth at 10 µM (SK-MEL-28 [8]): 45%
Clc1cccc(Cl)c1Nc1nc2cccc(Cl)c2s1	70	-10.6	811	2240	5370	-55	13.8	86	-71.5	-87	97	83	98	7470	2870	-57.9	-37.3	77	67	102	GI50 (A549 [3]): 1110 nM; growth at 100 µM (MDA-MB-435): -67%; GI50 (SN12C [6]): 772 nM; TGI (SN12C [6]): 2120 nM; CC50 (SN12C [6]): 4850 nM; growth at 100 µM (NCI-H322M): -95%; growth at 1 µM (MOLT-4): 52%; growth at 0.01 µM (NCI-H460 [7]): 102%; growth at 0.01 µM (SF-295): 93%; growth at 10 µM (SK-MEL-5): -71.3%; growth at 100 µM (MDA-MB-231): -70%; growth at 10 µM (SK-MEL-28 [8]): -86%
